Laboratory results reported in ChEMBL document CHEMBL3758117, “Discovery of indeno[1,2-b]quinoxaline derivatives as potential anticancer agents” (Eur J Med Chem, 2016).
Active and inactive are the calls of the source. The rule behind the calls is not given here.

Key:
[1] = target: DNA topoisomerase 2-alpha (Homo sapiens) (UniProt P11388); assay: Inhibition of human DNA topoisomerase 2-mediated relaxation of supercoiled pBR322 DNA at 100 uM after 30 mins by ethidium bromide staining based agarose gel electrophoresis
Summary of the method: (§1)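 Human topo I or topo II (2 units) was reacted with 0.2 μg supercoiled pBR322 in 20 μl Tris-HCl pH 7.5 containing KCl, DTT, EDTA, MgCl2 and BSA, with DMSO held at 0.5%, for 30 min at 37°C. The reaction was stopped with SDS. Samples were run on 1% agarose in Tris-acetate/EDTA at 1.5 V/cm for 2-3 h and stained with ethidium bromide. Relaxation was quantified by densitometry of the supercoiled band area.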

[2] = target: DNA topoisomerase 2-alpha (Homo sapiens) (UniProt P11388); assay: Inhibition of human DNA topoisomerase 2-mediated relaxation of supercoiled pBR322 DNA at 10 uM after 30 mins by ethidium bromide staining based agarose gel electrophoresis; summary of the method: as §1
Escherichia coli = assay: Binding affinity to Escherichia coli negative supercoiled pBR322 DNA at 10 uM after 12 hrs by ethidium bromide staining based agarose gel electrophoresis
Summary of the method: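 Negatively supercoiled pBR322 (400 ng) in TE buffer pH 8.0 was incubated with compound at 10 μM for 12 h at room temperature. Loading buffer with sarkosyl was added. Samples were run on 1% agarose at 6 V/cm for 2.5 h in TAE pH 8.5, stained with ethidium bromide and photographed under UV.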

MRC5 [3] = assay: Selectivity index, ratio of IC50 for human MRC5 cells to IC50 for human MDA-MB-231 cells; assay type: functional
Huh-7 = assay: Selectivity index, ratio of IC50 for human MRC5 cells to IC50 for human HuH7 cells; assay type: functional
[4] = Antiproliferative activity against human PC3 cells after 72 hrs by XTT assay; assay type: functional, cell-based; conditions: PC-3, 72 h
Summary of the method: (§2)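 Cells kept as monolayers in DMEM with 10% FBS, penicillin, streptomycin and amphotericin at 37°C, 5% CO2. Seeded at 5 x 10³ cells/well and exposed to compound for 72 h in medium with 10% FBS. XTT plus electron-coupling reagent added, 4 h at 37°C, absorbance read at 492 nm. Percent of control growth uses mean absorbance (n = 3). The 50% value is taken from the linear portion of the curve.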

[5] = Antiproliferative activity against human HuH7 cells after 72 hrs by XTT assay; assay type: functional, cell-based; conditions: Huh-7, 72 h; summary of the method: as §2
MDA-MB-231 = assay: Antiproliferative activity against human MDA-MB-231 cells after 72 hrs by XTT assay; assay type: functional, cell-based; conditions: MDA-MB-231, 72 h; summary of the method: as §2
MRC5 [6] = assay: Antiproliferative activity against human MRC5 cells after 72 hrs by XTT assay; assay type: cell-based; conditions: MRC5, 72 h; summary of the method: as §2
[7] = Antiproliferative activity against human H1299 cells after 72 hrs by XTT assay; assay type: functional, cell-based; conditions: NCI-H1299, 72 h; summary of the method: as §2
MRC5 [8] = assay: Selectivity index, ratio of IC50 for human MRC5 cells to IC50 for human PC3 cells; assay type: functional
[9] = Selectivity index, ratio of IC50 for human MRC5 cells to IC50 for human H1299 cells; assay type: functional
[10] = target: T1, DNA topoisomerase 1 (Homo sapiens) (UniProt P11387); assay: Inhibition of human DNA topoisomerase 1-mediated relaxation of supercoiled pBR322 DNA at 10 uM after 30 mins by ethidium bromide staining based agarose gel electrophoresis; summary of the method: as §1
T1 sequence (whole entry): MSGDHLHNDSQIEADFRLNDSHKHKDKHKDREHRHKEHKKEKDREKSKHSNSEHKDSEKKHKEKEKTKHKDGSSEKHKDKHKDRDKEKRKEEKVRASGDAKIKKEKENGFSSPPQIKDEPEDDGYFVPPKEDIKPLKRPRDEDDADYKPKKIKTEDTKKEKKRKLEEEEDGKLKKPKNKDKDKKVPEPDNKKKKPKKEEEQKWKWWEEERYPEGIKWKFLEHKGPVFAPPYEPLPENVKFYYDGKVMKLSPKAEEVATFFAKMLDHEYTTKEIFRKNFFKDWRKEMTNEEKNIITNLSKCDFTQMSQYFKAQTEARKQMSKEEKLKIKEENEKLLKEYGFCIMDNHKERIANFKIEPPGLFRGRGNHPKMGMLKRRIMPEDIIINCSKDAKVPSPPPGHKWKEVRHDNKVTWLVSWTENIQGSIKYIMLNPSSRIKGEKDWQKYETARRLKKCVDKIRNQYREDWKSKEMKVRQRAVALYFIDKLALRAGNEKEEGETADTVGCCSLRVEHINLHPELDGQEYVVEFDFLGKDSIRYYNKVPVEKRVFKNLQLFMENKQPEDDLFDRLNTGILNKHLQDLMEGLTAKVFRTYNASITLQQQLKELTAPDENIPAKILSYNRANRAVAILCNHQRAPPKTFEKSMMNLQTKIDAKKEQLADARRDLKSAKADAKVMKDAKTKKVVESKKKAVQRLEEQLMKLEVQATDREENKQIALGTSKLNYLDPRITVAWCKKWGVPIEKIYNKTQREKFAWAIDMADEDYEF

[11] = target: T1, DNA topoisomerase 1 (Homo sapiens); assay: Inhibition of human DNA topoisomerase 1-mediated relaxation of supercoiled pBR322 DNA at 100 uM after 30 mins by ethidium bromide staining based agarose gel electrophoresis; summary of the method: as §1

Sequence of DNA topoisomerase 2-alpha (Homo sapiens) (P11388 whole entry): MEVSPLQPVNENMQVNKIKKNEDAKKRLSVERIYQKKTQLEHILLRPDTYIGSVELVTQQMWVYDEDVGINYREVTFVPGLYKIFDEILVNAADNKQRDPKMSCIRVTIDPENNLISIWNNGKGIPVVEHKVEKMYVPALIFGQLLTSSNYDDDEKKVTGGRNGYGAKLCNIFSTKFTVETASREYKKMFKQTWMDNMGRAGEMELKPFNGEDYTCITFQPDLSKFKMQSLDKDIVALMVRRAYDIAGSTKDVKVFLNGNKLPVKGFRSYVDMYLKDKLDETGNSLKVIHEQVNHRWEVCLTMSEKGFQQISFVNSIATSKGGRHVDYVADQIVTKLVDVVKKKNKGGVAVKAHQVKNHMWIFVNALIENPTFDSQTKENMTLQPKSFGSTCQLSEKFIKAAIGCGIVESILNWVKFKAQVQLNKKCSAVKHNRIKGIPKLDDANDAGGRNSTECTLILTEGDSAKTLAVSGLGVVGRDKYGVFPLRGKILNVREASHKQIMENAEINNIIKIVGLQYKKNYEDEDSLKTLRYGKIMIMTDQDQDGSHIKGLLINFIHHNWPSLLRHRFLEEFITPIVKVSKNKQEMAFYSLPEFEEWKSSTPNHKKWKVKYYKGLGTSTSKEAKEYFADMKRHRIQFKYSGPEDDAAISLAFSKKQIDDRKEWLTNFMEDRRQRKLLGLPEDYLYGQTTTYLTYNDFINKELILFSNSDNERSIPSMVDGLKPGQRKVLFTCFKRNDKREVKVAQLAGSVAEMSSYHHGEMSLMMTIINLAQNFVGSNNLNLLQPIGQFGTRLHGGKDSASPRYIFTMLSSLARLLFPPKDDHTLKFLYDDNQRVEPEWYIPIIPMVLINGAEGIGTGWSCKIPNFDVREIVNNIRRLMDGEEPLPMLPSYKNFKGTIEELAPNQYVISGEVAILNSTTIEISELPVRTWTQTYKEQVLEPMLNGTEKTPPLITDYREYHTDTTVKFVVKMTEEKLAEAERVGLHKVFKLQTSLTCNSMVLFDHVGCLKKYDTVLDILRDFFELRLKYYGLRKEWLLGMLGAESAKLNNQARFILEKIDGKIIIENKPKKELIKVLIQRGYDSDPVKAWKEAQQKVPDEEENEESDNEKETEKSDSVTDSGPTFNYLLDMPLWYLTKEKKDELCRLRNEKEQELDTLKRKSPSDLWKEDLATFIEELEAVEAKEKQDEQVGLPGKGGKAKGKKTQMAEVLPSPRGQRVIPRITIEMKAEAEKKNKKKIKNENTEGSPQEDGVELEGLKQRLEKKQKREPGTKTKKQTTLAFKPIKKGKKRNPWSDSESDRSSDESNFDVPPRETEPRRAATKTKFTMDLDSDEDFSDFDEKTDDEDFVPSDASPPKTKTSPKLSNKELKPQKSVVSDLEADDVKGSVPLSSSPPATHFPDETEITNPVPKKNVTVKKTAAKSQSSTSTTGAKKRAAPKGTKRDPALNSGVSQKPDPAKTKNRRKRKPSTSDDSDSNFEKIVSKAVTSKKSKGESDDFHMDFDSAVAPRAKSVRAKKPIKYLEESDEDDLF

| SMILES | inhibition [1] | topoisomerase 2 inhibition (active/not active) [2] | Activity (Escherichia coli) | Ratio IC50 (MRC5 [3]) | Ratio IC50 (Huh-7) | IC50 [4] | IC50 [5] | IC50 (MDA-MB-231) | IC50 (MRC5 [6]) | IC50 [7] | Ratio IC50 (MRC5 [8]) | Ratio IC50 [9] | inhibition [10] | topoisomerase 1 inhibition (active/inactive) [11] | inhibition call (active/not active) [1] |
| --- | --- | --- | --- | --- | --- | --- | --- | --- | --- | --- | --- | --- | --- | --- | --- |
| CN(C)CCCO/N=C1\c2ccccc2-c2nc3c(CN4CCOCC4)cccc3nc21.Cl | Active | inactive | inactive | 7.37 | 10.84 | 9.92 µM | 6.78 µM | 9.97 µM | 73.5 µM | 6.93 µM | 7.41 | 10.6 | inactive | Active | – |
| CN(C)CCCO/N=C1\c2ccccc2-c2nc3c(CN(C)C)cccc3nc21.Cl | – | inactive | Active | 0.98 | 1.17 | 0.78 µM | 0.75 µM | 0.9 µM | 0.88 µM | 0.81 µM | 1.13 | 1.09 | Active | Active | Active |
| Cl.c1ccc2c(c1)/C(=N\OCCN1CCCC1)c1nc3ccccc3nc1-2 | – | inactive | inactive | 3.59 | 2.73 | 8.51 µM | 6.46 µM | 4.92 µM | 17.7 µM | 7.03 µM | 2.07 | 2.51 | Active | Active | Active |
| CN(C)CCCO/N=C1\c2ccccc2-c2nc3c(CN4CCC(N5CCCCC5)CC4)cccc3nc21.Cl | – | inactive | inactive | 3.53 | 4.26 | 6.12 µM | 0.82 µM | 0.99 µM | 3.49 µM | 5.14 µM | 0.57 | 0.68 | Active | Active | Active |
| CN(C)CCCNC(=O)c1cccc2nc3c(nc12)-c1ccccc1C3=O | – | inactive | inactive | 1.29 | 1.18 | 10.2 µM | 7.7 µM | 7.04 µM | 9.07 µM | 7.82 µM | 0.89 | 1.16 | inactive | Active | Active |
| CN(C)CCNC(=O)c1cccc2nc3c(nc12)-c1ccccc1C3=O | – | inactive | inactive | 1.23 | 1.18 | 11 µM | 7.64 µM | 7.29 µM | 8.98 µM | 8.75 µM | 0.82 | 1.03 | Active | Active | Active |
| CN(C)CCCO/N=C1\c2ccccc2-c2nc3c(CN4CCCCC4)cccc3nc21.Cl | – | inactive | Active | 1.35 | 1.41 | 0.91 µM | 0.63 µM | 0.66 µM | 0.89 µM | 0.83 µM | 0.98 | 1.07 | Active | Active | Active |
| O=C1c2ccccc2-c2nc3c(C(=O)NCCN4CCCC4)cccc3nc21 | – | inactive | inactive | 1.22 | 0.94 | 12 µM | 8.51 µM | 6.55 µM | 7.99 µM | 11.2 µM | 0.67 | 0.71 | Active | Active | Active |
| CN(C)CCCO/N=C1\c2ccccc2-c2nc3c(C(=O)NCCN(C)C)cccc3nc21.Cl | – | Active | Active | 13.43 | 10.84 | 0.89 µM | 0.83 µM | 0.67 µM | 9 µM | 6.88 µM | 10.11 | 1.31 | Active | Active | Active |
| CN(C)CCCO/N=C1\c2ccccc2-c2nc3c(C(=O)NCCN4CCOCC4)cccc3nc21.Cl | – | inactive | Active | 11.63 | 1.94 | 9.78 µM | 5.94 µM | 0.99 µM | 11.5 µM | 9.69 µM | 1.18 | 1.19 | Active | Active | Active |
| Cc1cccc2nc3c(nc12)-c1ccccc1/C3=N\OCCCN(C)C.Cl | – | inactive | inactive | 1.13 | 1.34 | 7.01 µM | 5.88 µM | 6.84 µM | 7.86 µM | 7.26 µM | 1.12 | 1.08 | Active | Active | Active |
